Reference: ChEMBL document CHEMBL5724801, “EUbOPEN Chemogenomics Library - Multiplex” (2024)
Where “and” joins values, the source holds several entries; their conditions need not be identical. Equal entries are not always repeated.

System: Fibroblast
Assay: Multiplex assay against human fibroblast
Format: toxicity, cell-based
Summary of the method: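 Values for tubulin, mitochondrial-mass and membrane-permeability phenotypes are per cents of cells with healthy nuclei. These cells were identified by CellPathfinder machine-learning gating of live cells that had been stained at seeding with Hoechst33342, BioTracker Green Microtubule Cytoskeleton Dye, MitoTracker Red and Annexin V Alexa Fluor 680 and imaged on a CQ1 microscope at 37°C and 5% CO2 after compound addition. The gating first set Hoechst high-intensity objects apart from normal cells, then split normal cells into healthy, pyknosed or fragmented nuclei, and pyknosed cells into mitotic or apoptotic.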

[1] = 12 h, 1 µM, compound concentration 1 uM
[2] = 12 h, 10 µM, compound concentration 10 uM
[3] = 24 h, 1 µM, compound concentration 1 uM
[4] = 24 h, 10 µM, compound concentration 10 uM
[5] = 48 h, 1 µM, compound concentration 1 uM
[6] = 48 h, 10 µM, compound concentration 10 uM

O=c1cccc2n1C[C@@H]1CNC[C@H]2C1 [CYTISINICLINE]
Population Apoptotic (%) [1]: 5.66% and 13.33%
Population Fragmented Nuclei (%) [1]: 10.05% and 5.19%
Population Healthy Nuclei (%) [1]: 61.9% and 75.32%
Population Hoechst High Intensity Objects (%) [1]: 0%
Population Membrane Permeable-Phenotype (%) [1]: 4.27% and 5.17%
Population Mitochondria Different-Phenotype (%) [1]: 5.98% and 6.9%
Population Mitotic Cells (%) [1]: 94.34% and 86.67%
Population Normal (%) [1]: 100%
Population Pyknosed Nuclei (%) [1]: 28.04% and 19.48%
Population Tubulin-Different-Phenotype (%) [1]: 11.11% and 12.93%
Total Cell Count [1]: 189 and 154
Population Apoptotic (%) [2]: 15.38% and 16.67%
Population Fragmented Nuclei (%) [2]: 13.5% and 4.41%
Population Healthy Nuclei (%) [2]: 62.58% and 80.88%
Population Hoechst High Intensity Objects (%) [2]: 0%
Population Membrane Permeable-Phenotype (%) [2]: 11.76% and 2.42%
Population Mitochondria Different-Phenotype (%) [2]: 9.8% and 7.27%
Population Mitotic Cells (%) [2]: 84.62% and 83.33%
Population Normal (%) [2]: 100%
Population Pyknosed Nuclei (%) [2]: 23.93% and 14.71%
Population Tubulin-Different-Phenotype (%) [2]: 20.59% and 20.61%
Total Cell Count [2]: 163 and 204
Population Apoptotic (%) [3]: 10.81% and 26.67%
Population Fragmented Nuclei (%) [3]: 10.86% and 6.41%
Population Healthy Nuclei (%) [3]: 72.4% and 83.97%
Population Hoechst High Intensity Objects (%) [3]: 0%
Population Membrane Permeable-Phenotype (%) [3]: 3.12% and 3.05%
Population Mitochondria Different-Phenotype (%) [3]: 4.38% and 3.82%
Population Mitotic Cells (%) [3]: 89.19% and 73.33%
Population Normal (%) [3]: 100%
Population Pyknosed Nuclei (%) [3]: 16.74% and 9.62%
Population Tubulin-Different-Phenotype (%) [3]: 13.12% and 12.21%
Total Cell Count [3]: 221 and 156
Population Apoptotic (%) [4]: 8% and 22.22%
Population Fragmented Nuclei (%) [4]: 9.26% and 6.16%
Population Healthy Nuclei (%) [4]: 75.31% and 85.31%
Population Hoechst High Intensity Objects (%) [4]: 0%
Population Membrane Permeable-Phenotype (%) [4]: 6.56% and 4.44%
Population Mitochondria Different-Phenotype (%) [4]: 5.74% and 5%
Population Mitotic Cells (%) [4]: 92% and 77.78%
Population Normal (%) [4]: 100%
Population Pyknosed Nuclei (%) [4]: 15.43% and 8.53%
Population Tubulin-Different-Phenotype (%) [4]: 20.49% and 23.33%
Total Cell Count [4]: 162 and 211
Population Apoptotic (%) [5]: 26.67% and 22.22%
Population Fragmented Nuclei (%) [5]: 7.5% and 5.23%
Population Healthy Nuclei (%) [5]: 86.25% and 83.01%
Population Hoechst High Intensity Objects (%) [5]: 0%
Population Membrane Permeable-Phenotype (%) [5]: 0.48% and 1.57%
Population Mitotic Cells (%) [5]: 73.33% and 77.78%
Population Normal (%) [5]: 100%
Population Pyknosed Nuclei (%) [5]: 6.25% and 11.76%
Population Tubulin-Different-Phenotype (%) [5]: 3.38% and 7.09%
Total Cell Count [5]: 240 and 153
Population Apoptotic (%) [6]: 62.5% and 28.57%
Population Fragmented Nuclei (%) [6]: 8.67% and 8.44%
Population Healthy Nuclei (%) [6]: 87.24% and 85.65%
Population Hoechst High Intensity Objects (%) [6]: 0%
Population Membrane Permeable-Phenotype (%) [6]: 0% and 2.46%
Population Mitotic Cells (%) [6]: 37.5% and 71.43%
Population Normal (%) [6]: 100%
Population Pyknosed Nuclei (%) [6]: 4.08% and 5.91%
Population Tubulin-Different-Phenotype (%) [6]: 8.19% and 18.72%
Total Cell Count [6]: 196 and 237

C[C@@H]1C[C@H]2[C@@H]3CCC4=CC(=O)C=C[C@]4(C)[C@@]3(F)[C@@H](O)C[C@]2(C)[C@@]1(O)C(=O)CO [DEXAMETHASONE]
Population Apoptotic (%) [1]: 62% and 38%
Population Fragmented Nuclei (%) [1]: 18% and 30%
Population Healthy Nuclei (%) [1]: 66% and 48%
Population Hoechst High Intensity Objects (%) [1]: 7% and 3%
Population Membrane Permeable-Phenotype (%) [1]: 0% and 9%
Population Mitochondria Different-Phenotype (%) [1]: 2% and 4%
Population Mitotic Cells (%) [1]: 37% and 61%
Population Normal (%) [1]: 92% and 96%
Population Pyknosed Nuclei (%) [1]: 15% and 20%
Population Tubulin-Different-Phenotype (%) [1]: 26% and 52%
Population Apoptotic (%) [2]: 35% and 30%
Population Fragmented Nuclei (%) [2]: 20% and 24%
Population Healthy Nuclei (%) [2]: 65% and 52%
Population Hoechst High Intensity Objects (%) [2]: 2% and 6%
Population Membrane Permeable-Phenotype (%) [2]: 1% and 4%
Population Mitochondria Different-Phenotype (%) [2]: 5% and 2%
Population Mitotic Cells (%) [2]: 65% and 69%
Population Normal (%) [2]: 98% and 93%
Population Pyknosed Nuclei (%) [2]: 13% and 23%
Population Tubulin-Different-Phenotype (%) [2]: 22% and 53%
Population Apoptotic (%) [3]: 48% and 31%
Population Fragmented Nuclei (%) [3]: 14% and 29%
Population Healthy Nuclei (%) [3]: 68% and 50%
Population Hoechst High Intensity Objects (%) [3]: 5% and 6%
Population Membrane Permeable-Phenotype (%) [3]: 1% and 4%
Population Mitochondria Different-Phenotype (%) [3]: 3% and 1%
Population Mitotic Cells (%) [3]: 52% and 68%
Population Normal (%) [3]: 94% and 93%
Population Pyknosed Nuclei (%) [3]: 17% and 19%
Population Tubulin-Different-Phenotype (%) [3]: 26% and 53%
Population Apoptotic (%) [4]: 42% and 30%
Population Fragmented Nuclei (%) [4]: 15% and 30%
Population Healthy Nuclei (%) [4]: 65% and 44%
Population Hoechst High Intensity Objects (%) [4]: 3% and 6%
Population Membrane Permeable-Phenotype (%) [4]: 1% and 10%
Population Mitochondria Different-Phenotype (%) [4]: 6% and 2%
Population Mitotic Cells (%) [4]: 57% and 69%
Population Normal (%) [4]: 96% and 93%
Population Pyknosed Nuclei (%) [4]: 18% and 24%
Population Tubulin-Different-Phenotype (%) [4]: 22% and 45%
Population Apoptotic (%) [5]: 46% and 37%
Population Fragmented Nuclei (%) [5]: 22% and 38%
Population Healthy Nuclei (%) [5]: 52% and 46%
Population Hoechst High Intensity Objects (%) [5]: 6% and 4%
Population Membrane Permeable-Phenotype (%) [5]: 2% and 4%
Population Mitochondria Different-Phenotype (%) [5]: 4%
Population Mitotic Cells (%) [5]: 53% and 62%
Population Normal (%) [5]: 93% and 95%
Population Pyknosed Nuclei (%) [5]: 24% and 14%
Population Tubulin-Different-Phenotype (%) [5]: 34% and 53%
Population Apoptotic (%) [6]: 50% and 37%
Population Fragmented Nuclei (%) [6]: 22% and 36%
Population Healthy Nuclei (%) [6]: 55% and 43%
Population Hoechst High Intensity Objects (%) [6]: 4% and 7%
Population Membrane Permeable-Phenotype (%) [6]: 0% and 10%
Population Mitochondria Different-Phenotype (%) [6]: 7% and 0%
Population Mitotic Cells (%) [6]: 50% and 62%
Population Normal (%) [6]: 95% and 92%
Population Pyknosed Nuclei (%) [6]: 22% and 20%
Population Tubulin-Different-Phenotype (%) [6]: 19% and 39%
